In assay [1] the target is Metabotropic glutamate receptor 3 (Homo sapiens) (UniProt Q14832). In words: Antagonist activity at human mGlu3 receptor expressed in HEK293 cells by calcium assay. It is filed as functional, cell-based.
In assay [2] the target is Metabotropic glutamate receptor 5 (Homo sapiens) (UniProt P41594). The assay can be described thus: Positive allosteric modulation of human mGlu5 receptor expressed in HEK293 cells by calcium assay. In kind it is functional, cell-based.
In assay [3] the target is T1, Metabotropic glutamate receptor 2 (Homo sapiens, UniProt Q14416). In words: Displacement of [3H]JNJ-46281222 from human mGlu2 receptor expressed in CHOK1 cell membranes assessed as residence time after 1 hr in presence of glutamate by microbeta scintillation counting method. (Loss of bound radioactivity is the signal in a displacement assay; it reports binding, not function.)
Target sequence in this assay (Q14416 19-872 limits assumed): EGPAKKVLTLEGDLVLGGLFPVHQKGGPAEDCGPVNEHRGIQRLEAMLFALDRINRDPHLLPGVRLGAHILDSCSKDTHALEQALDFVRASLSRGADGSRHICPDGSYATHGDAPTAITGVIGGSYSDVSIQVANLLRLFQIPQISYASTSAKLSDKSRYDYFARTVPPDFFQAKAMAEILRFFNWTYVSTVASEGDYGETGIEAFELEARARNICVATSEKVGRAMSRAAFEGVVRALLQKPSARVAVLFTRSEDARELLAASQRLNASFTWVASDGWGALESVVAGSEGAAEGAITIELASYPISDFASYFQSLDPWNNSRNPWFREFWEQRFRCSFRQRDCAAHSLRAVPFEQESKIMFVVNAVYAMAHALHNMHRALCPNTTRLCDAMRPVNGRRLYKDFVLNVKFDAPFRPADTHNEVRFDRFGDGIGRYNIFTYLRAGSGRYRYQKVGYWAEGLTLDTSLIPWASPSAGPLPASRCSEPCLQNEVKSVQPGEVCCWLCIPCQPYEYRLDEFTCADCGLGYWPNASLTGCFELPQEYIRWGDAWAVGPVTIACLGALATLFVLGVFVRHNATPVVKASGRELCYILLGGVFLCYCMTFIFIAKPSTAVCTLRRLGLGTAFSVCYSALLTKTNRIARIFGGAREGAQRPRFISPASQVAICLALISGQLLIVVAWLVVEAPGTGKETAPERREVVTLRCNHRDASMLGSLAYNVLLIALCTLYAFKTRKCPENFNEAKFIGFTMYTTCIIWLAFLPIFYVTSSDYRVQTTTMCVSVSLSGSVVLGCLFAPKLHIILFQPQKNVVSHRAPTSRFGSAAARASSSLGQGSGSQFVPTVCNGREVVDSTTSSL

In assay [4] the target is T1, Metabotropic glutamate receptor 2. The assay can be described thus: Displacement of [3H]JNJ-46281222 from human mGlu2 receptor expressed in CHOK1 cell membranes after 1 hr by microbeta scintillation counting method.
Assay [5] deals with Metabotropic glutamate receptor 3 (Homo sapiens) (UniProt Q14832). In words: Agonist activity at human mGlu3 receptor expressed in HEK293 cells by calcium assay. In kind it is functional, cell-based.
For assay [6] the target is unchanged. In words: Positive allosteric modulation of human mGlu3 receptor expressed in HEK293 cells by calcium assay. It is filed as functional, cell-based.
For assay [7], the target named is Metabotropic glutamate receptor 8 (Homo sapiens) (UniProt O00222). The assay can be described thus: Agonist activity at human mGlu8 receptor expressed in HEK293 cells by calcium assay. In kind it is functional, cell-based.
Assay [8] has as its target Metabotropic glutamate receptor 1 (Homo sapiens) (UniProt Q13255). The assay can be described thus: Positive allosteric modulation of human mGlu1 receptor expressed in HEK293 cells by calcium assay. In kind it is functional, cell-based.
For assay [9], the target named is T1, Metabotropic glutamate receptor 2. The assay can be described thus: Displacement of [3H]JNJ-46281222 from human mGlu2 receptor expressed in CHOK1 cell membranes assessed as dissociation rate constant after 1 hr in presence of glutamate by microbeta scintillation counting method.
Target sequence in this assay (Q14416 19-872 limits assumed): as above
For assay [10] the target is unchanged. In words: Displacement of [3H]JNJ-46281222 from human mGlu2 receptor expressed in CHOK1 cell membranes preincubated for 3 hrs followed by [3H]JNJ-46281222 addition and measured after 1 hr by microbeta scintillation counting method.
In assay [11] the target is Metabotropic glutamate receptor 8 (Homo sapiens) (UniProt O00222). The assay can be described thus: Antagonist activity at human mGlu8 receptor expressed in HEK293 cells by calcium assay. In kind it is functional, cell-based.
Assay [12] has as its target Metabotropic glutamate receptor 5 (Homo sapiens) (UniProt P41594). The assay can be described thus: Antagonist activity at human mGlu5 receptor expressed in HEK293 cells by calcium assay. It is filed as functional, cell-based.
Assay [13] concerns the target T1, Metabotropic glutamate receptor 2. In words: Displacement of [3H]JNJ-46281222 from human mGlu2 receptor expressed in CHOK1 cell membranes assessed as association rate constant after 1 hr in presence of glutamate by microbeta scintillation counting method.
Target sequence in this assay (Q14416 19-872 limits assumed): as above
Assay [14] shares this target. In words: Irreversible displacement of [3H]JNJ-46281222 from human mGlu2 receptor expressed in CHOK1 cell membranes at 10 times IC50 preincubated for 1 hr in presence of glutamate followed by compound washout and [3H]JNJ-46281222 addition measured after 1 hr by microbeta scintillation counting method.
Target sequence in this assay (Q14416 19-872 limits assumed): as above
Assay [15] has the same target. In words: Positive allosteric modulation of human mGlu2 receptor expressed in CHOK1 cell membranes assessed as increase in glutamate-induced [35S]GTPgammaS binding preincubated for 30 mins followed by [35S]GTPgammaS addition and measured after 90 mins by scintillation spectrometry method. In kind it is functional.
Assay [16] deals with Metabotropic glutamate receptor 5 (Homo sapiens) (UniProt P41594). In words: Agonist activity at human mGlu5 receptor expressed in HEK293 cells by calcium assay. In kind it is functional, cell-based.
The target in assay [17] is Metabotropic glutamate receptor 1 (Homo sapiens) (UniProt Q13255). In words: Agonist activity at human mGlu1 receptor expressed in HEK293 cells by calcium assay. In kind it is functional, cell-based.
Metabotropic glutamate receptor 1 (Homo sapiens), sequence (Q13255 19-1194 limits assumed): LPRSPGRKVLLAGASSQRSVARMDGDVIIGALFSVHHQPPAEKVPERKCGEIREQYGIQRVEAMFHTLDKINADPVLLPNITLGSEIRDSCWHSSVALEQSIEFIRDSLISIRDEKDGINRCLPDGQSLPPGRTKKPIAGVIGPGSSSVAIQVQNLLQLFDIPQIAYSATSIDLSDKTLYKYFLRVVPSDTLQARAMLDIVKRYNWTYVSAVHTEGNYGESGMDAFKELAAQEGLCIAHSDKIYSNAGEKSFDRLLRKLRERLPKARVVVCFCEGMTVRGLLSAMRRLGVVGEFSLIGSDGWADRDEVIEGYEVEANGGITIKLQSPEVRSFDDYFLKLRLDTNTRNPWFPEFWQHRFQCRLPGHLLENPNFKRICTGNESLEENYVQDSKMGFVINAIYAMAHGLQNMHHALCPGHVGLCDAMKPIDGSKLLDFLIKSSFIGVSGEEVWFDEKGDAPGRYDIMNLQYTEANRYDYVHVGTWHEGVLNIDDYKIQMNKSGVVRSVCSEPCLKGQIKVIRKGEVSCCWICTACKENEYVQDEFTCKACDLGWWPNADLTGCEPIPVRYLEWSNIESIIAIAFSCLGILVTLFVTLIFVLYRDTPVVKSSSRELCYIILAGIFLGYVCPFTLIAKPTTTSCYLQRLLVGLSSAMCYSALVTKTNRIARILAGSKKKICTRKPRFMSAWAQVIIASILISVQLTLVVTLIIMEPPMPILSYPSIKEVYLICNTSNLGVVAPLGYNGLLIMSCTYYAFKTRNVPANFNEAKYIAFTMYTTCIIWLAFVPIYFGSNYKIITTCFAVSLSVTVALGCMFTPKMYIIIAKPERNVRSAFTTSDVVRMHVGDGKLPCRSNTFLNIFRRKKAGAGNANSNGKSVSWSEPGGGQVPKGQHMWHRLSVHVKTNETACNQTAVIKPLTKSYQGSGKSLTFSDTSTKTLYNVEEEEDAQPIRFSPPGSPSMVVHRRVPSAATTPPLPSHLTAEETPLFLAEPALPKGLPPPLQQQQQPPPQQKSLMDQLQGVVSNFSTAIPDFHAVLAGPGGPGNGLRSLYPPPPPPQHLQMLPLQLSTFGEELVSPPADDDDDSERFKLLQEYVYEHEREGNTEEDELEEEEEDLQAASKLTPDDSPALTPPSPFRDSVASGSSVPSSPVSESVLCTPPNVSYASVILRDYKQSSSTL
The target is the same in assay [18]. The assay can be described thus: Antagonist activity at human mGlu1 receptor expressed in HEK293 cells by calcium assay. It is filed as functional, cell-based.
The species entered for assay [19] is Homo sapiens. The assay can be described thus: Displacement of [3H]JNJ-46281222 from human mGlu2 R6353.32x32A mutant receptor transiently expressed in CHOK1 cell membranes at 10 times IC50 after 1 hr by liquid scintillation counting method.
The species named for assay [20] is Homo sapiens. The assay can be described thus: Displacement of [3H]JNJ-46281222 from human mGlu2 C7957.33x34A mutant receptor transiently expressed in CHOK1 cell membranes at 10 times IC50 after 1 hr by liquid scintillation counting method.
Assay [21] can be described thus: Displacement of [3H]JNJ-46281222 from human mGlu2 T7917.29x30A mutant receptor transiently expressed in CHOK1 cell membranes after 1 hr by liquid scintillation counting method.
Assay [22] is filed under the species Homo sapiens. In words: Displacement of [3H]JNJ-46281222 from human mGlu2 T7917.29x30A mutant receptor transiently expressed in CHOK1 cell membranes preincubated for 3 hrs followed by [3H]JNJ-46281222 addition and measured after 1 hr by liquid scintillation counting method.
The target in assay [23] is T1, Metabotropic glutamate receptor 2. The assay can be described thus: Ratio of EC50 for positive allosteric modulation of human mGlu2 receptor expressed in CHOK1 cell membranes assessed as increase in glutamate-induced [35S]GTPgammaS binding co-incubated with [35S]GTPgammaS to EC50 for positive allosteric modulation of human mGlu2 receptor expressed in CHOK1 cell …. In kind it is functional.
Target sequence in this assay (Q14416 19-872 limits assumed): as the sequence (Q14416 19-872 limits assumed) above

Assay [24] shares this target. The assay can be described thus: Displacement of [3H]JNJ-46281222 from human mGlu2 receptor expressed in CHOK1 cell membranes at IC50 after 1 hr in presence of glutamate by microbeta scintillation counting method.
Target sequence in this assay (Q14416 19-872 limits assumed): as above
The target is the same in assay [25]. In words: Positive allosteric modulation of human mGlu2 receptor expressed in CHOK1 cell membranes assessed as increase in glutamate-induced [35S]GTPgammaS binding at 10 times IC50 test compound added before washing steps preincubated for 30 mins followed by [35S]GTPgammaS addition and measured after 30 mins by scintillation spectrometry method. It is filed as functional.

For assay [26], the system named is Metabotropic glutamate receptor 2 (Homo sapiens), Q14416 [Y787A]. In words: Displacement of [3H]JNJ-46281222 from human mGlu2 Y787A mutant receptor transiently expressed in CHOK1 cell membranes at 10 times IC50 after 1 hr by liquid scintillation counting method.
Assay [27] has as its target T1, Metabotropic glutamate receptor 2. In words: Positive allosteric modulation of human mGlu2 receptor expressed in CHOK1 cell membranes assessed as increase in glutamate-induced [35S]GTPgammaS binding measured after 1 hr by scintillation spectrometry method. In kind it is functional.
For assay [28] the target is unchanged. In words: Irreversible positive allosteric modulation of human mGlu2 receptor expressed in CHOK1 cell membranes assessed as increase in glutamate-induced [35S]GTPgammaS binding at 10 times IC50 preincubated for 30 mins followed by compound washout and subsequent [35S]GTPgammaS addition and measured after 30 mins by scintillation spectrometry method. In kind it is functional. In general terms: GTPγS is a poorly hydrolysed GTP analogue; its binding reports G protein activation.

For assay [29] the target is unchanged. The assay can be described thus: Ratio of Ki for human mGlu2 receptor expressed in CHOK1 cell membranes without preincubation to Ki for human mGlu2 receptor expressed in CHOK1 cell membranes preincubated for 3 hrs. It is filed as cell-based. Summed up: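 CHO-K1 membranes stably expressing hmGlu2 (butyrate-induced, 15 µg) were pre-coupled to WGA SPA beads. […] Nonspecific binding was defined with 10 µM JNJ-40068782. Mean of ≥3 experiments in duplicate.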

Assay [30] shares this target. In words: Displacement of [3H]JNJ-46281222 from human mGlu2 receptor transiently expressed in CHOK1 cell membranes after 1 hr by liquid scintillation counting method.
For assay [31] the target is unchanged. In words: Positive allosteric modulation of human mGlu2 receptor expressed in CHOK1 cell membranes assessed as increase in glutamate-induced [35S]GTPgammaS binding preincubated for 3 hrs followed by [35S]GTPgammaS addition and measured after 1 hr by scintillation spectrometry method. In kind it is functional.
The subject of assay [32] is Metabotropic glutamate receptor 2 (Homo sapiens), Q14416 [R720A]. In words: Displacement of [3H]JNJ-46281222 from human mGlu2 R720A mutant receptor transiently expressed in CHOK1 cell membranes at 10 times IC50 after 1 hr by liquid scintillation counting method.

Molecules are shown by their SMILES. Activity calls are given as the source filed them. The rule behind the calls is not given here.

Metabotropic glutamate receptor 3 (Homo sapiens), sequence (Q14832 23-879 limits assumed): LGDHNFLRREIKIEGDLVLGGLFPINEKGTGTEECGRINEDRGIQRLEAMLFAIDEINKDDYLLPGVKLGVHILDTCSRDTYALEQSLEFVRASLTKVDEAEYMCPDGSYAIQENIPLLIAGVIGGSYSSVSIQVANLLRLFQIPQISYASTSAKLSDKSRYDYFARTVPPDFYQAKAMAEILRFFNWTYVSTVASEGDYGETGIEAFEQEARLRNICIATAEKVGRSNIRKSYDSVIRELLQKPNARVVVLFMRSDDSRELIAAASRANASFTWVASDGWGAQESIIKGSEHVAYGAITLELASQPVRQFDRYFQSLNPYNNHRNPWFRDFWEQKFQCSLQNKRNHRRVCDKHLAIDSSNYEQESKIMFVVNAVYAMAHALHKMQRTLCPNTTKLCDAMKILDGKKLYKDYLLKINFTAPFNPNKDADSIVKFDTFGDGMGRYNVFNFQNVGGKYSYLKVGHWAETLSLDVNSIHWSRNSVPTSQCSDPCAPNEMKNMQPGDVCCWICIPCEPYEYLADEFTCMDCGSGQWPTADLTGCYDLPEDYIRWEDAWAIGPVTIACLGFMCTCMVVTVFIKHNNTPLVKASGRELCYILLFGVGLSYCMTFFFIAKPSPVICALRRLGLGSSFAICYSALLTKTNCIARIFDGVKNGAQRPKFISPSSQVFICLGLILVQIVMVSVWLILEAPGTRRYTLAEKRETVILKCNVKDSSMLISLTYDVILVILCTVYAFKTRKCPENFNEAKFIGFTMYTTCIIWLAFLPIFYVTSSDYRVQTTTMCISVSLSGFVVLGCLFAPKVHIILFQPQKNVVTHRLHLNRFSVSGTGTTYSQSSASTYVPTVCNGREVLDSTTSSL
Metabotropic glutamate receptor 5 (Homo sapiens), sequence (P41594 21-1212 limits assumed): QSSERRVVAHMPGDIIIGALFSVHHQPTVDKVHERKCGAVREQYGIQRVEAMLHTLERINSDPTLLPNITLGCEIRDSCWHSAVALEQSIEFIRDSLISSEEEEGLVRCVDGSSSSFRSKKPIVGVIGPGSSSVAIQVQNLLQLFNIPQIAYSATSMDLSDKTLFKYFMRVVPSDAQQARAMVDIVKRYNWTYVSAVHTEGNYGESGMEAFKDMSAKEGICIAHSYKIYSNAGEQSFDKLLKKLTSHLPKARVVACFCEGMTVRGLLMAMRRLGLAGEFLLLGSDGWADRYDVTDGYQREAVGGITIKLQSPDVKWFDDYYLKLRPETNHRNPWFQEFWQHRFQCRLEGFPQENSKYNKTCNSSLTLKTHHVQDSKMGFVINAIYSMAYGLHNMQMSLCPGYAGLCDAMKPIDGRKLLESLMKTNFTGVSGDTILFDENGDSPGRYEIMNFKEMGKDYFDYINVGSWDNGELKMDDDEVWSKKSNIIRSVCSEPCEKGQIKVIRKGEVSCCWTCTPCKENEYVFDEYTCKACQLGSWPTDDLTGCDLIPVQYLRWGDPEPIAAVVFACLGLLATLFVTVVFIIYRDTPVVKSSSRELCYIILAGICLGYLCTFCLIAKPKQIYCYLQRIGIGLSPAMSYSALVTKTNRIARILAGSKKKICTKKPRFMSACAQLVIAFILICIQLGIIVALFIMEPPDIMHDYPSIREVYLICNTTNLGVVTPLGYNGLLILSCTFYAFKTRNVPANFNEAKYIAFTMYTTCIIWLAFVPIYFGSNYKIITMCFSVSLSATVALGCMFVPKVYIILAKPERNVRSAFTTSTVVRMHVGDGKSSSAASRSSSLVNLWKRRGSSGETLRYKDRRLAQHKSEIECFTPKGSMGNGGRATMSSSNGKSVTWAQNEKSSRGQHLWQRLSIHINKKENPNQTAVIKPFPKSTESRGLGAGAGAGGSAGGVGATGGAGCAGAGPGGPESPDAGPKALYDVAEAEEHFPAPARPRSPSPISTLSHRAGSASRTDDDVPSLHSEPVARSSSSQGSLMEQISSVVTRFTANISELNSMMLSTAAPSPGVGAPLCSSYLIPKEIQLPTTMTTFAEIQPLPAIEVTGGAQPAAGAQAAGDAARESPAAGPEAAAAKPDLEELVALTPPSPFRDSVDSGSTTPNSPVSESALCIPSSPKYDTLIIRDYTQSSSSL

For the compound `O=C(Nc1cccc(-c2ccn3c(CC4CC4)nnc3c2C(F)(F)F)c1)c1ccc(S(=O)(=O)F)cc1`, the inhibition result in assay [1], in assay [11], in assay [12], in assay [14] and in [18] was “inactive” each time. The result in assay [2], in assay [5], in [6], in assay [7], in [8] and in [16] was inactive. The result in [17] was inactive. Further, the TIME in [3] was 0.3 h. For the same compound, the Ki (usually a dissociation constant, usually derived from enzyme kinetics or from competition with a known ligand) in assay [4] was 112 nM; in assay [10] it was 166 nM. Further, the K in assay [9] amounted to 0.00091 s⁻¹; in assay [13], 2.1 ×10⁴ /M/s. Also, the EC50 (in general, the concentration giving half of the maximal effect) in assay [15] was 158 nM.

As to `FC(F)(F)c1c(CN2CCC(c3ccccc3)CC2)ccn2c(CC3CC3)nnc12`, the inhibition result in the assay filed under Homo sapiens [19] and in the assay filed under Homo sapiens [20] was “inactive” in each case.

`O=C(Nc1ccc(-c2ccn3c(CC4CC4)nnc3c2C(F)(F)F)cc1)c1ccc(S(=O)(=O)F)cc1`: the pKi (in general, −log10 of the Ki, conventionally taken in molar units) in assay [21] worked out at 6.45. In addition, the inhibition result (in the assay listed under Homo sapiens [22]; in assay [24]) was “inactive” in each case. Moreover, the inhibition entry (in the assay filed under Homo sapiens [19]; in assay [26]; in assay [14]; in the assay listed under Homo sapiens [20]; in [32]) was “Active” throughout. Also, the Ki in [4] is 61.7 nM; in assay [10], 6.17 nM; in assay [30], 174 nM. Further, in [23], the Ratio EC50 stood at 7. For the same compound, the result in assay [25] and in [28] was Active. Moreover, the EC50 in assay [27] is 1260 nM; in assay [31], 178 nM; in assay [15] it was 158 nM. Moreover, the Ratio Ki in assay [29] worked out at 10. Besides, the K in assay [13] was determined as 3.2 ×10³ /M/s.

Take `O=C(NCc1ccc(-c2ccn3c(CC4CC4)nnc3c2C(F)(F)F)cc1)c1ccc(S(=O)(=O)F)cc1`: in assay [3], the TIME is 0.483 h. The results for the Ki in assay [4] and in assay [10] were 5.75 nM and 4.17 nM, respectively. Also, the K in assay [9] was found to be 0.00057 s⁻¹; in assay [13], 2.2 ×10⁵ /M/s. For the same compound, in assay [14], the inhibition result was “inactive”. Moreover, the concentration for a half-maximal effect (EC50) in assay [15] is 15.1 nM.
